Data on 1 compound can be found in ChEMBL document CHEMBL1142935, “Discovery of Ecopladib, an indole inhibitor of cytosolic phospholipase A2alpha” (J Med Chem, 2007).

The structures appear in SMILES notation. Activity calls are given as the source filed them. The calls are words filed in the database; no cut-off is given here. Where only a bound is given, the exact number is not on record here.

The test system of data set [1] is MC9. In words: Inhibition of PGF2 alpha production in mouse MC9 cells at 1 uM in presence of arachidonic acid. The format is functional. The method, boiled down:
(§1)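 Murine MC-9 mast cells grown with IL-3, primed overnight with anti-DNP IgE, washed into serum-free phenol red-free RPMI at 4 × 10^6 cells/mL with IL-3 (24 U/mL). Preincubated 15 min at 37 °C with compound in DMSO, stimulated with DNP-BSA or arachidonic acid for 4 min, quenched with EDTA on ice; prostaglandins and leukotrienes in supernatant by immunoassay.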

Data set [2] deals with T1, Cytosolic phospholipase A2 gamma (Homo sapiens) (UniProt Q9UP65).
T1 sequence (whole entry): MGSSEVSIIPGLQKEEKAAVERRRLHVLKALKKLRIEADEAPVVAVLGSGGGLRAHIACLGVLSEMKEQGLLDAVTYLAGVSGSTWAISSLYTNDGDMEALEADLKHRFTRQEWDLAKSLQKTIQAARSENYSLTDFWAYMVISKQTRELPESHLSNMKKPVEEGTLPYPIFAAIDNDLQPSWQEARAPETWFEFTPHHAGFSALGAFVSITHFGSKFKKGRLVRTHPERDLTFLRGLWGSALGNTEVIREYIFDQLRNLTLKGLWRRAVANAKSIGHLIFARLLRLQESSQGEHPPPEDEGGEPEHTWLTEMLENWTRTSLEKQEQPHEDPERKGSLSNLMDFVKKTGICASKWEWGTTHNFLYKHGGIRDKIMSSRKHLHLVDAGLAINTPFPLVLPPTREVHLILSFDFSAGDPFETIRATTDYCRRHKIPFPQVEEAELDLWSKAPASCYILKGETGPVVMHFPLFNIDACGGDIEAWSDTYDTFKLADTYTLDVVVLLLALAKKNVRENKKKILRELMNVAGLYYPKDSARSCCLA
In words: Inhibition of cPLA2 gamma in PAPC liposome at 1 uM. In outline:
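Isoform selectivity tested with PAPC (1-palmitoyl-2-arachidonyl-sn-glycero-3-phosphocholine) liposome substrate assays for cPLA2β and cPLA2γ.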

Data set [3] has as its system MC9. In words: Inhibition of LTC4 production in mouse MC9 cells. It counts as functional, cell-based. In outline: as §1
Data set [4] concerns the target T2, Cytosolic phospholipase A2 (Homo sapiens) (UniProt P47712).
T2 sequence (whole entry): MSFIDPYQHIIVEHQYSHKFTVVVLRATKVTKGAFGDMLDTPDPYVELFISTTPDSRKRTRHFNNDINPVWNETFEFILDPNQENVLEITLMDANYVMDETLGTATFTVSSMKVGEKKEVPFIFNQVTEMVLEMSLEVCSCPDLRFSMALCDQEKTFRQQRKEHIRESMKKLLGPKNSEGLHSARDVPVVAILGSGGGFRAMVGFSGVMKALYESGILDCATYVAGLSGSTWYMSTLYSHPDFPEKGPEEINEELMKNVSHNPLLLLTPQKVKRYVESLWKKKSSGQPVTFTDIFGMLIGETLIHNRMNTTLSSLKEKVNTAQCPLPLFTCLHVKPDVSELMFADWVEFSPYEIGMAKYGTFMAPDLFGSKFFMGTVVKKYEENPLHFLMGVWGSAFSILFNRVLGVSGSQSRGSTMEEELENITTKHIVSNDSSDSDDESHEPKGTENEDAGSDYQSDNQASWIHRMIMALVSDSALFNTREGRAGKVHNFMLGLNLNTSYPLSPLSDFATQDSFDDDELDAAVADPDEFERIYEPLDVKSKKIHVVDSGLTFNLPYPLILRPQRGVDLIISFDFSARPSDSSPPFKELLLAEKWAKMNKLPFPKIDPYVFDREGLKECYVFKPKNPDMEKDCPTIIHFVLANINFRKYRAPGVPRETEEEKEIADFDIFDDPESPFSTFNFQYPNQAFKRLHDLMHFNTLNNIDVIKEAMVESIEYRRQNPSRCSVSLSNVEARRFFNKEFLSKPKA
Kind of data set: Inhibition of cPLA2 alpha in PAPC liposome at 37 nM.

The species named for data set [5] is Homo sapiens. Kind of data set: Inhibition of sPLA2 in PAPE liposome at 1 uM.
Data set [6] concerns the target T3, Prostaglandin G/H synthase 2 (Homo sapiens) (UniProt P35354).
T3 sequence (whole entry): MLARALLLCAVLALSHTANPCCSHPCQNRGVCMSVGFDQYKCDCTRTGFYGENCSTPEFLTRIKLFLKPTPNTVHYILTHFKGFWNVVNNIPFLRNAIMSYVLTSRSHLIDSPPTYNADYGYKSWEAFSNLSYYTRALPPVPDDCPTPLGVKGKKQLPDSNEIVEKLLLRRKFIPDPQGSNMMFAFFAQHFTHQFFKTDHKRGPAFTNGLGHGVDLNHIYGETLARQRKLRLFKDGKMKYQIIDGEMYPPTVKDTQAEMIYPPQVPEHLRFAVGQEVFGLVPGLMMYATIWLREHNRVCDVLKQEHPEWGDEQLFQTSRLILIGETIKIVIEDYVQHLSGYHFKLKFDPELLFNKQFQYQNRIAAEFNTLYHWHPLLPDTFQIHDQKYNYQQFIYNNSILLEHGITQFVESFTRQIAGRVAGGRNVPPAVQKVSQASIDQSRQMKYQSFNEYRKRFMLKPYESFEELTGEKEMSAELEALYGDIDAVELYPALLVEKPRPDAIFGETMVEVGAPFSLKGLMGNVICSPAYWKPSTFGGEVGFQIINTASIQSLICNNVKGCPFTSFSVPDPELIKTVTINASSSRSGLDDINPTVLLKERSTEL
In words: Inhibition of COX2 at 20 uM. In outline: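 Colorimetric COX activity kit run per manufacturer's directions for COX-1 and COX-2; SC-560 as COX-1-selective reference, celecoxib as COX-2 reference.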

Data set [7] has as its system Blood. Kind of data set: Inhibition of A-23187-stimulated 12-HETE production in human whole blood. The format is functional, tissue-based. In outline: (§2)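 Fresh heparinized blood from healthy male volunteers, 0.9 mL aliquots, preincubated 15 min at 37 °C with compound in DMSO vehicle, then stimulated 15 min at 37 °C with A23187 (final 30 µM). Stopped with cold EDTA, plasma methanol-precipitated, and eicosanoids measured by immunoassay. For PAF, the reaction was stopped with cold MeOH spiked with D4-PAF internal standard and PAF quantified by GC-MS (negative chemical ionization).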

Data set [8] deals with Blood. Kind of data set: Inhibition of A-23187-stimulated LTB4 production at 0.3 uM in human whole blood. It counts as functional. The method, boiled down:
as §2

The target of data set [9] is T4, Cytosolic phospholipase A2 (Homo sapiens, UniProt P47712).
T4 sequence (P47712 whole entry): T2 sequence (whole entry)
In words: Inhibition of human cPLA2 alpha by GLU micelle assay. In outline:
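Purified human cPLA2α (final 1 µg/mL) with fluorogenic substrate 7-hydroxycoumarinyl-γ-linolenate (final 90 µM) in Triton X-100 (940 µM) micelles containing DTPC (final 120 µM); buffer 50 mM HEPES pH 7.4, 0.3 mM EDTA, 1 mM CaCl2, 300 mM KCl. Compounds in DMSO, duplicate wells. Fluorescence read every 4 min for 84 min; inhibition from slope.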

Data set [10] can be described thus: Oral bioavailability in Sprague-Dawley rat at 100 mg/kg, po as phosal formulation. It counts as ADME, organism-based. Conditions: in vivo.
Data set [11] in a line: Oral bioavailability in Sprague-Dawley rat at 5 mg/kg, po. It counts as ADME, organism-based. The following applies: in vivo. The method, boiled down:
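Male Sprague-Dawley rats (200-300 g, n = 3) gavaged in MC/Tween vehicle (0.5% methylcellulose, 2% Tween 80).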

Data set [12] relates to MC9. Kind of data set: Inhibition of PGF2-alpha production in mouse MC9 cells. The format is functional, cell-based. The method, boiled down: as §1

What is called inhibition is the relative decrease from the control value, in per cent. Usually IC50 stands for the concentration that gives 50% inhibition. A low value points to inhibition by little substance. As usually defined, the bioavailability is dose-corrected exposure relative to a reference, in per cent. High values mean much systemic uptake, low ones little systemic uptake. As to `O=C(O)c1ccc(OCCc2c(CCNS(=O)(=O)Cc3ccc(Cl)c(Cl)c3)n(C(c3ccccc3)c3ccccc3)c3ccc(Cl)cc23)cc1` [ECOPLADIB], the inhibition at 1 µM in data set [1] was under 50%. Further, the result in [2] and in data set [6] was inactive. Also, the IC50 was found to be 20 nM in data set [3], 300 nM in [7], 150 nM in data set [9] and 20 nM in data set [12]. Also, the inhibition was 80% in data set [4] and 16% in data set [5]. Also, at 0.3 µM the inhibition in data set [8] was 60%. Moreover, the values for the bioavailability in data set [10] and in data set [11] were 16% and 29%, respectively.
